Assay results as given in ChEMBL document CHEMBL3414559, “Novel C-4 heteroaryl 13-cis-retinamide Mnk/AR degrading agents inhibit cell proliferation and migration and induce apoptosis in human breast and prostate cancer cells and suppress growth of MDA-MB-231 human breast and CWR22Rv1 human prostate tumor xenografts in mice” (J Med Chem, 2015).

Tests used:
[1] = system: MCF7; assay: Growth inhibition of human MCF7 cells by MTT assay; type: functional
Summary of the method: (§1)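 Cells grown in RPMI 1640 with 10% FBS, plated at 2500 cells/well, treated across a dose range; growth read by MTT. GI50 taken from dose–response curves by nonlinear regression, at least three independent experiments.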

[2] = system: MDA-MB-231; assay: Growth inhibition of human MDA-MB-231 cells by MTT assay; type: functional; summary of the method: as §1
[3] = system: MDA-MB-468; assay: Growth inhibition of human MDA-MB-468 cells by MTT assay; type: functional; summary of the method: as §1
[4] = Growth inhibition of human SKBR3 cells by MTT assay; type: functional; settings: SK-BR-3; summary of the method: as §1
[5] = system: LNCaP; assay: Growth inhibition of human LNCAP cells by MTT assay; type: functional; summary of the method: as §1
[6] = Growth inhibition of human CWR22Rv1 cells by MTT assay; type: functional, CWR22R; settings: 22Rv1; summary of the method: as §1
[7] = Growth inhibition of human PC3 cells by MTT assay; type: functional; settings: PC-3; summary of the method: as §1

| Compound | GI50 [1] | GI50 [2] | GI50 [3] | GI50 [4] | GI50 [5] | GI50 [6] | GI50 [7] |
| --- | --- | --- | --- | --- | --- | --- | --- |
| CC1=C(/C=C/C(C)=C/C=C/C(C)=C\C(=O)Nc2ccc(O)cc2)C(C)(C)CCC1n1ccnc1 (stereo not drawn) | 1.99 µM | 13.1 µM | 6.83 µM | 3.89 µM | 3.54 µM | 3.89 µM | 11.7 µM |
| CC1=C(/C=C/C(C)=C/C=C/C(C)=C\C(=O)NCc2ccccc2)C(C)(C)CCC1n1ccnc1 (stereo not drawn) | 9.77 µM | 5.88 µM | 7.24 µM | 10.7 µM | > 100 µM | > 100 µM | > 100 µM |
| CC1=C(/C=C/C(C)=C/C=C/C(C)=C\C(=O)Nc2ccc(F)cc2)C(C)(C)CCC1n1ccnc1 (stereo not drawn) | 0.4 µM | 4.95 µM | 4.57 µM | 25.1 µM | 3.89 µM | 8.12 µM | 30.2 µM |
| CC1=C(/C=C/C(C)=C/C=C/C(C)=C\C(=O)NCc2ccc(F)cc2)C(C)(C)CCC1n1ccnc1 (stereo not drawn) | 1.93 µM | 1.41 µM | 2.45 µM | 5.5 µM | – | – | – |
| CC(O)(CS(=O)(=O)c1ccc(F)cc1)C(=O)Nc1ccc(C#N)c(C(F)(F)F)c1 (stereo not drawn) [BICALUTAMIDE] | – | – | – | – | 2.61 µM | 3.81 µM | 9.15 µM |
| CC1=C(/C=C/C(C)=C/C=C/C(C)=C\C(=O)NCCc2ccc(O)cc2)C(C)(C)CC=C1c1cccnc1 | 8.75 µM | 26.9 µM | 50.1 µM | 42.2 µM | – | – | – |
| CC1=C(/C=C/C(C)=C/C=C/C(C)=C\C(=O)Nc2ccccc2)C(C)(C)CC=C1c1cncnc1 | 7.01 µM | 26.9 µM | 22.9 µM | 31 µM | – | – | – |
| CC1=C(/C=C/C(C)=C/C=C/C(C)=C\C(=O)NCc2cccc(F)c2)C(C)(C)CCC1n1ccnc1 (stereo not drawn) | 1.81 µM | 1.65 µM | 3.09 µM | 4.24 µM | – | – | – |
| CC1=C(/C=C/C(C)=C/C=C/C(C)=C\C(=O)Nc2ccccc2O)C(C)(C)CCC1n1ccnc1 (stereo not drawn) | 1.09 µM | 4.67 µM | 3.03 µM | 3.89 µM | 3.23 µM | 2.23 µM | 15.5 µM |
| CC1=C(/C=C/C(C)=C/C=C/C(C)=C/C(=O)Nc2ccc(O)cc2)C(C)(C)CCC1 [FENRETINIDE] | 4.65 µM | 11.1 µM | 6.02 µM | 3.98 µM | – | – | – |
| CC1=C(/C=C/C(C)=C/C=C/C(C)=C/C(=O)O)C(C)(C)CCC1 [TRETINOIN] | – | 14.1 µM | 14.1 µM | 22.9 µM | – | – | – |
| CC1=C(/C=C/C(C)=C/C=C/C(C)=C\C(=O)NCCc2ccc(O)cc2)C(C)(C)CCC1n1ccnc1 (stereo not drawn) | 1.9 µM | 2.88 µM | 13.5 µM | 1.41 µM | – | – | – |
| CC1=C(/C=C/C(C)=C/C=C/C(C)=C\C(=O)NCCc2ccc(O)cc2)C(C)(C)CC=C1c1cncnc1 | 2.96 µM | 14.5 µM | 23.4 µM | 24 µM | – | – | – |
| CC(=O)C1=C(O)C=C2Oc3c(C(N)=O)c(O)cc(O)c3[C@@]2(C)C1=O | – | 43.6 µM | 47.9 µM | 26 µM | – | – | – |
| CC1=C(/C=C/C(C)=C/C=C/C(C)=C\C(=O)Nc2ccccc2)C(C)(C)CC=C1c1cccnc1 | 8.32 µM | 25.1 µM | 39.8 µM | 47.4 µM | – | – | – |
| CC1=C(/C=C/C(C)=C/C=C/C(C)=C\C(=O)NCc2ccc(O)cc2)C(C)(C)CC=C1c1cncnc1 | 4.96 µM | 11.5 µM | 19.1 µM | 11.5 µM | – | – | – |
